In ChEMBL document CHEMBL4732055, “Discovery of fast-acting dual-stage antimalarial agents by profiling pyridylvinylquinoline chemical space via copper catalyzed azide-alkyne cycloadditions” (Eur J Med Chem, 2021):
Active and inactive are the calls of the source. The rule behind the calls is not given here.

Test system: Plasmodium falciparum
Assay: Antiplasmodial activity against synchronized chloroquine-resistant Plasmodium falciparum Dd2 assessed as reduction in DNA content at 5 times of EC50 treated with compound at 6 to 30 hrs post invasion measured after 12 hrs by YOYO-1 staining-based flow cytometric analysis
Format: functional, organism-based
Conditions: not given

SMILES | Activity
Clc1ccc2nc(/C=C/c3ccncc3)cc(NCCCCn3cc(CN4CCCCC4)nn3)c2c1 | Active

Test system: Plasmodium falciparum
Assay: Antiplasmodial activity against synchronized chloroquine-resistant Plasmodium falciparum Dd2 assessed as appearance of large vacuoles at 5 times of EC50 treated with compound at 6 to 42 hrs post invasion and measured after 12 hrs by Giemsa staining-based microscopic analysis
Format: functional, organism-based
Conditions: not given
Outline: (§1)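 Samples taken at 12 h intervals were made into Giemsa-stained thin smears and scored by microscopy for intraerythrocytic stage and development, against untreated control cultures.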

SMILES | Activity
Clc1ccc2nc(/C=C/c3ccncc3)cc(NCCCCn3cc(CN4CCCCC4)nn3)c2c1 | Active

Test system: not listed separately
Assay: Stability in mouse liver microsomes assessed as parent compound remaining at 1 uM after 15 mins in presence of NADPH regenerating system by LC/MS analysis
Format: ADME, Microsome
Conditions: read-out: Stabilty
Outline: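 Compound at 1 μM final (from 25 μM DMSO stock) with 0.5 mg/mL mouse liver microsomes, NADPH-regenerating system (1.3 mM NADP, 3.3 mM glucose 6-phosphate, 3.3 mM MgCl2, 0.4 U/mL G6PDH) in 0.1 M potassium phosphate pH 7.4, 37 °C with shaking. Aliquots quenched in cold acetonitrile, centrifuged, quantified by LC/MS as percent parent remaining relative to T = 0; CLint and t1/2 reported.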

SMILES | remaining at 0.25 h, 1 µM [%]
CN1CCN(Cc2cn(CCCCNc3cc(/C=C/c4ccncc4)nc4ccc(Cl)cc34)nn2)CC1 | < 50
Clc1ccc2nc(/C=C/c3ccncc3)cc(NCCCCn3cc(CN4CCCCC4)nn3)c2c1 | < 50
O=C1S/C(=C\c2ccccc2)C(=O)N1Cc1cn(CCNc2cc(/C=C/c3ccncc3)nc3ccc(Cl)cc23)nn1 | < 50
Clc1ccc2nc(/C=C/c3ccncc3)cc(NCCCCn3cc(Cn4cccn4)nn3)c2c1 | < 50
Clc1ccc2nc(/C=C/c3ccncc3)cc(NCCCCn3cc(CN4CCOCC4)nn3)c2c1 | < 50

Test system: Plasmodium falciparum
Assay: Parasiticidal activity against chloroquine-resistant Plasmodium falciparum Dd2 infected in erythrocytes assessed as reduction in parasitemia at 6.6 nM incubated for 6 to 12 hrs followed by compound washout and then incubated for 96 hrs by Giemsa staining based microscopic analysis
Format: functional, organism-based
Conditions: time 6-12 hrs

SMILES | Activity
O=C1C(O)=C([C@H]2CC[C@H](c3ccc(Cl)cc3)CC2)C(=O)c2ccccc21 | Active

Test system: Hemozoin
Assay: Inhibition of beta-hematin formation after 16 hrs by inverted microscopic analysis
Conditions: not given

SMILES | inhibition
Clc1ccc2nc(/C=C/c3ccncc3)cc(NCCCCn3cc(CN4CCCCC4)nn3)c2c1 | Dose-dependent effect

Test system: Plasmodium falciparum
Assay: Antiplasmodial activity against late stage (IV/V) gametocytes of Plasmodium falciparum 3D7 harboring luc7 incubated for 72 hrs by ONE-Glo luciferase assay
Format: functional, organism-based
Conditions: 3D7, 72 h
Outline: (§2)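 Gametocytes of the 3D7 luc7 line were induced by nutrient starvation and cleared of asexual parasites with heparin-treated medium. Stage II-III or IV-V gametocytes were Percoll-purified, and 50,000 per well were exposed 72 h to a 19-point gradient (0.038 nM to 10 μM). Read-out was ONE-Glo luciferase after 5 min with reagent. EC50 came from four-parameter variable-slope nonlinear regression.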

SMILES | EC50 [nM]
Clc1ccc2nc(/C=C/c3ccncc3)cc(NCCCCn3cc(CN4CCCCC4)nn3)c2c1 | 890

Test system: Plasmodium falciparum
Assay: Antiplasmodial activity against chloroquine-resistant Plasmodium falciparum Dd2 infected in erythrocytes assessed as reduction in parasite growth after 72 hrs by SYBR green I staining based fluorescence assay
Format: functional, organism-based
Conditions: Dd2, Erythrocyte
Outline: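 Asexual P. falciparum cultures at 1% parasitemia and 1% hematocrit, given serial dilutions in DMSO (0.1% maximum), were incubated 72 h at 37 °C in 5% CO2. Plates were frozen, thawed and lysed with Tris/saponin/EDTA/Triton X-100 buffer containing SYBR Green I, then kept 1 h dark at room temperature. Fluorescence was read at 485 excitation/530 emission. EC50 came from non-linear dose-response curves.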

SMILES | EC50 [nM]
CCN(CC)Cc1cn(CCNc2cc(/C=C/c3ccncc3)nc3ccc(Cl)cc23)nn1 | 1320
Clc1ccc2nc(/C=C/c3ccncc3)cc(-n3cc(CN4CCCCC4)nn3)c2c1 | 1240
CN1CCN(Cc2cn(CCCCNc3cc(/C=C/c4ccncc4)nc4ccc(Cl)cc34)nn2)CC1 | 160
CN1CCN(Cc2cn(CCNc3cc(/C=C/c4ccncc4)nc4ccc(Cl)cc34)nn2)CC1 | > 10000
CCN(CC)Cc1cn(-c2cc(/C=C/c3ccncc3)nc3ccc(Cl)cc23)nn1 | 1320
OCCN1CCN(Cc2cn(-c3cc(/C=C/c4ccncc4)nc4ccc(Cl)cc34)nn2)CC1 | 1660
OCCN1CCN(Cc2cn(CCCCNc3cc(/C=C/c4ccncc4)nc4ccc(Cl)cc34)nn2)CC1 | 670
Clc1ccc2nc(/C=C/c3ccncc3)cc(NCCn3cc(CN4CCCCC4)nn3)c2c1 | 550
O=C1c2ccccc2C(=O)N1Cc1cn(CCNc2cc(/C=C/c3ccncc3)nc3ccc(Cl)cc23)nn1 | 1070
Clc1ccc2nc(/C=C/c3ccncc3)cc(NCCCCn3cc(CN4CCCCC4)nn3)c2c1 | 40
O=C1S/C(=C\c2ccccc2)C(=O)N1Cc1cn(CCNc2cc(/C=C/c3ccncc3)nc3ccc(Cl)cc23)nn1 | 240
Clc1ccc2nc(/C=C/c3ccncc3)cc(NCCCCn3cc(Cn4cccn4)nn3)c2c1 | 350
Clc1ccc2nc(/C=C/c3ccncc3)cc(NCCCCn3cc(CN4CCOCC4)nn3)c2c1 | 170

Test system: Plasmodium falciparum
Assay: Antiplasmodial activity against synchronized chloroquine-resistant Plasmodium falciparum Dd2 assessed as reduction in DNA content at 5 times of EC50 treated with compound at 42 hrs post invasion measured after 12 hrs by YOYO-1 staining-based flow cytometric analysis
Format: functional, organism-based
Conditions: not given

SMILES | Activity
Clc1ccc2nc(/C=C/c3ccncc3)cc(NCCCCn3cc(CN4CCCCC4)nn3)c2c1 | inactive

Test system: Plasmodium falciparum
Assay: Antiplasmodial activity against chloroquine-sensitive Plasmodium falciparum 3D7 infected in erythrocytes assessed as reduction in parasite growth after 72 hrs by SYBR green I staining based fluorescence assay
Format: functional, organism-based
Conditions: 3D7, Erythrocyte
Outline: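 Compound dilutions in DMSO (max 0.1% DMSO) added to P. falciparum culture at 1% parasitemia, 1% hematocrit; 72 h at 37 °C, 5% CO2. Plates frozen, thawed, lysed with buffer containing saponin, Triton X-100, EDTA and SYBR Green I; 1 h dark at room temperature; fluorescence ex 485/em 530. EC50 from non-linear dose-response curves.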

SMILES | EC50 [nM]
CN1CCN(Cc2cn(CCCCNc3cc(/C=C/c4ccncc4)nc4ccc(Cl)cc34)nn2)CC1 | 160
OCCN1CCN(Cc2cn(CCCCNc3cc(/C=C/c4ccncc4)nc4ccc(Cl)cc34)nn2)CC1 | 640
Clc1ccc2nc(/C=C/c3ccncc3)cc(NCCn3cc(CN4CCCCC4)nn3)c2c1 | 470
Clc1ccc2nc(/C=C/c3ccncc3)cc(NCCCCn3cc(CN4CCCCC4)nn3)c2c1 | 70
O=C1S/C(=C\c2ccccc2)C(=O)N1Cc1cn(CCNc2cc(/C=C/c3ccncc3)nc3ccc(Cl)cc23)nn1 | 440
Clc1ccc2nc(/C=C/c3ccncc3)cc(NCCCCn3cc(Cn4cccn4)nn3)c2c1 | 280
Clc1ccc2nc(/C=C/c3ccncc3)cc(NCCCCn3cc(CN4CCOCC4)nn3)c2c1 | 230

Test system: Plasmodium falciparum
Assay: Antiplasmodial activity against synchronized chloroquine-resistant Plasmodium falciparum Dd2 assessed as prevention of parasite cell cycle progression at 5 times of EC50 treated with compound at 6 to 30 hrs post invasion and measured after 12 hrs by Giemsa staining-based microscopic analysis
Format: functional, organism-based
Conditions: not given
Outline: as §1

SMILES | Activity
Clc1ccc2nc(/C=C/c3ccncc3)cc(NCCCCn3cc(CN4CCCCC4)nn3)c2c1 | Active

Test system: Plasmodium falciparum
Assay: Antiplasmodial activity against synchronized chloroquine-resistant Plasmodium falciparum Dd2 assessed as morphological changes at 5 times of EC50 treated with compound at 6 hrs post invasion and measured after 12 hrs by Giemsa staining-based microscopic analysis
Format: functional, organism-based
Conditions: not given
Outline: as §1

SMILES | Activity
Clc1ccc2nc(/C=C/c3ccncc3)cc(NCCCCn3cc(CN4CCCCC4)nn3)c2c1 | inactive

Test system: Plasmodium falciparum
Assay: Parasiticidal activity against chloroquine-resistant Plasmodium falciparum Dd2 infected in erythrocytes assessed as reduction in parasitemia at 5 times of EC50 incubated for 6 to 12 hrs followed by compound washout and then incubated for 96 hrs by Giemsa staining based microscopic analysis
Format: functional, organism-based
Conditions: time 6-12 hrs

SMILES | Activity
Clc1ccc2nc(/C=C/c3ccncc3)cc(NCCCCn3cc(CN4CCCCC4)nn3)c2c1 | Active

Test system: Plasmodium falciparum
Assay: Antiplasmodial activity against synchronized chloroquine-resistant Plasmodium falciparum Dd2 assessed as effect on schizont maturation and reinvasion of merozoite at 5 times of EC50 treated with compound at 42 hrs post invasion and measured after 12 hrs by Giemsa staining-based microscopic analysis
Format: functional, organism-based
Conditions: not given
Outline: as §1

SMILES | Activity
Clc1ccc2nc(/C=C/c3ccncc3)cc(NCCCCn3cc(CN4CCCCC4)nn3)c2c1 | inactive

Test system: Plasmodium falciparum
Assay: Antiplasmodial activity against early stage (II/III) gametocytes of Plasmodium falciparum 3D7 harboring luc7 incubated for 72 hrs by ONE-Glo luciferase assay
Format: functional, organism-based
Conditions: 3D7, 72 h
Outline: as §2

SMILES | EC50 [nM]
Clc1ccc2nc(/C=C/c3ccncc3)cc(NCCCCn3cc(CN4CCCCC4)nn3)c2c1 | 950

Test system: HepG2
Assay: Cytotoxicity against human HepG2 cells assessed as reduction in cell viability after 48 hrs by MTS assay
Format: cell-based
Conditions: HepG2, 48 h
Outline: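 HepG2 cells seeded at 2250 per well, grown 24 h at 37 °C, 5% CO2. Serial compound dilutions starting at 25 μM added for a further 48 h. MTS reagent added for 3 h at 37 °C; viability read as absorbance at 490 nm.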

SMILES | EC50 [nM]
CN1CCN(Cc2cn(CCCCNc3cc(/C=C/c4ccncc4)nc4ccc(Cl)cc34)nn2)CC1 | 15800
OCCN1CCN(Cc2cn(CCCCNc3cc(/C=C/c4ccncc4)nc4ccc(Cl)cc34)nn2)CC1 | > 25000
Clc1ccc2nc(/C=C/c3ccncc3)cc(NCCn3cc(CN4CCCCC4)nn3)c2c1 | 13500
Clc1ccc2nc(/C=C/c3ccncc3)cc(NCCCCn3cc(CN4CCCCC4)nn3)c2c1 | 5490
O=C1S/C(=C\c2ccccc2)C(=O)N1Cc1cn(CCNc2cc(/C=C/c3ccncc3)nc3ccc(Cl)cc23)nn1 | 5730
Clc1ccc2nc(/C=C/c3ccncc3)cc(NCCCCn3cc(Cn4cccn4)nn3)c2c1 | 21200
Clc1ccc2nc(/C=C/c3ccncc3)cc(NCCCCn3cc(CN4CCOCC4)nn3)c2c1 | > 25000
